Screens as filed in PubChem.
KCNK9 inh – inhibitors of human KCNK9 two-pore domain potassium channel. Q9NPC2. HEK293 KCNK9, FluxOR thallium flux fluorescence; hits give low values. B-score at 10 µM. 310,000 tested, 1.2% active. AID 488922;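 active means ratio B-score over 3 SD below the library mean, with starting fluorescence within 5 SD of its mean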;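 further: negative B-score means less thallium flux so channel inhibition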
Target sequence (Q9NPC2 whole entry, looked up, the tested form may be a part): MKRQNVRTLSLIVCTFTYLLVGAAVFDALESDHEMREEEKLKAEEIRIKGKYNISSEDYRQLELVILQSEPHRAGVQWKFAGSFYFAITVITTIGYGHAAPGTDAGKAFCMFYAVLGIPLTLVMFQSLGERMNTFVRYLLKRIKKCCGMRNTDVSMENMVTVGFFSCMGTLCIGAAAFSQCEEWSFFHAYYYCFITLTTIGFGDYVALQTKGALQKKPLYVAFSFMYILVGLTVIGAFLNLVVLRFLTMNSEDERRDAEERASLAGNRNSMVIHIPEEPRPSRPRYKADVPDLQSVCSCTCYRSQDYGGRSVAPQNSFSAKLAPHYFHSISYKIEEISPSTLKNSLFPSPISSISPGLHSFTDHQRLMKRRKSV
Kir21 inh – Kir2.1 (mouse) channel inhibition; P35561; 310,000 tested, 0.85% active; B-score at 10 µM; HEK293-Kir2.1, FluxOR thallium flux fluorescence; hits give low values;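 active means fluorescence ratio B-score at or below minus 3 SD of library scores, with starting-brightness B-score within 2 SD, cut at about -4.2 in these data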;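 further: channel flux triggered by added potassium and thallium sulfate stimulus; B-score of peak minus minimum fluorescence over baseline after thallium stimulus; more negative B-score means stronger Kir2.1 block with less thallium influx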
hERG protect – hERG (human) protection from proarrhythmic block; Q12809; CHO-hERG, FluxOR thallium flux, dofetilide IC70 present; activation (rescue from dofetilide block), less the hit threshold, % at 10 µM; 310,000 tested, 0.51% active; AID 1511;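 active means activation above the mean of controls blocked by dofetilide plus 5 SD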;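 further: thallium influx through hERG after potassium depolarization seen as dye fluorescence rise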
KCNQ1 pot – potentiates or activates the human KCNQ1 potassium channel; P51787; CHO-K1 KCNQ1, thallium flux FluxOR fluorescence; hits give high values; B-score at 10 µM; 310,000 tested, 0.35% active; AID 2648;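 active means fluorescence ratio B-score, a plate-corrected score, at least three library SD, with initial intensity B-score within 5 SD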
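Test system: CHO-K1 cells stably expressing KCNQ1 / Medium: assay buffer / Also added: depolarizing K+/Tl+ stimulus, K2SO4 and Tl2SO4 each 12.5 mM in 5x stock / Incubation: 90 min dye loading and 20 min compound exposure, both at room temperature / Signal: thallium influx via FluxOR fluorescence, kinetic imaging / Evaluation: B score of baseline-normalized fluorescence ratio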
KCNK3 inh – human KCNK3 channel inhibition, primary screen | O14649 | CHO-KCNK3 thallium flux, FluxOR fluorescence; hits give low values | B-score at 10 µM | 340,000 tested, 0.84% active | AID 602410;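 active means B-score under library mean minus 4 SD, starting fluorescence ratio at most library mean plus 5 SD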;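 further: more negative B-score means stronger inhibition of thallium flux through KCNK3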
KCNQ1 block – human KCNQ1 channel inhibition; P51787; CHO-K1 KCNQ1, FluxOR thallium flux fluorescence; hits give high values; B-score at 10 µM; 310,000 tested, 1.3% active; AID 2642;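 active means compounds whose thallium flux B-score, printed positive for inhibition, exceeds three library SD while starting fluorescence stays within three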;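 further: channel opened by potassium depolarization with thallium stimulus after 20 min compound exposure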
* hit, by the source's call. Shown are actives, neighbours in structure and some others; about 3.8% of the full set was active somewhere.

How did Nc1ccc2nc(SCc3cccc(F)c3)sc2c1 do in these assays?
KCNK9 inh: inactive; Kir21 inh: 0.51; hERG protect: -9; KCNQ1 pot: inactive; KCNK3 inh: inactive; KCNQ1 block: inactive

Results for Cc1ccc(-n2nc3c(=O)n(C(C)C(=O)NCc4ccc(Cl)cc4)nc(C)c3c2C)cc1 (stereo not drawn) ?
KCNK9 inh: inactive; Kir21 inh: 0.2; hERG protect: -9; KCNQ1 pot: inactive; KCNK3 inh: inactive; KCNQ1 block: inactive

What do the screens show for `CC1(C)CC(=O)C2=C(C1)Oc1nc3ccccc3cc1C2C(C#N)C#N` (stereo not drawn)?
KCNK9 inh: inactive; Kir21 inh: 1.4; hERG protect: -3; KCNQ1 pot: inactive; KCNK3 inh: inactive; KCNQ1 block: inactive

Results for CC(C)=CCc1c(O)cc2c(=O)c3ccc(O)cc3oc2c1O ?
KCNK9 inh: -12*; Kir21 inh: 0.22; hERG protect: -11; KCNQ1 pot: inactive; KCNK3 inh: inactive; KCNQ1 block: inactive

How did CCC(C(=O)NCc1ccccc1OC)c1ccccc1 (stereo not drawn) do in these assays?
KCNK9 inh: inactive; Kir21 inh: -1.7; hERG protect: -5; KCNQ1 pot: inactive; KCNK3 inh: inactive; KCNQ1 block: inactive

What do the screens show for `N#C/C(=C\c1cccnc1)C(=O)Nc1cccc(Cl)c1`?
KCNK9 inh: inactive; Kir21 inh: -2.5; hERG protect: 8.5*; KCNQ1 pot: inactive; KCNK3 inh: inactive; KCNQ1 block: inactive

What do the screens show for `Cc1c(O)ccc(/C(Cc2ccc3ccccc3n2)=N\N)c1O`?
KCNK9 inh: -7.9*; Kir21 inh: 0.36; hERG protect: -8; KCNQ1 pot: inactive; KCNK3 inh: inactive; KCNQ1 block: inactive

How did COC(=O)CCN(C(=O)c1ccc([N+](=O)[O-])cc1)c1ccccn1 do in these assays?
KCNK9 inh: inactive; Kir21 inh: 1.6; hERG protect: -9; KCNQ1 pot: inactive; KCNK3 inh: inactive; KCNQ1 block: 11*

Results for CC(=O)Nc1ccc2oc(-c3ccccc3Br)nc2c1 ?
KCNK9 inh: inactive; Kir21 inh: 0.13; hERG protect: -6; KCNQ1 pot: inactive; KCNK3 inh: inactive; KCNQ1 block: inactive

Results for O=C(NC1CC1)C1CCN(c2ncccn2)CC1 ?
KCNK9 inh: inactive; Kir21 inh: 2.1; hERG protect: -6; KCNQ1 pot: inactive; KCNK3 inh: inactive; KCNQ1 block: inactive

Results for Cc1cc(/C=C(/C#N)c2nc3ccccc3[nH]2)c(C)n1-c1cccc([N+](=O)[O-])c1 ?
KCNK9 inh: inactive; Kir21 inh: 0.88; hERG protect: -6; KCNQ1 pot: inactive; KCNK3 inh: inactive; KCNQ1 block: 8*

What do the screens show for `COc1ccccc1C1CC(=O)Oc2ccc(C(C)(C)C)cc21` (stereo not drawn)?
KCNK3 inh: inactive

What do the screens show for `Cc1nn(C)c(C)c1CNC(=O)Nc1ccc2c(c1)OCO2`?
KCNK9 inh: inactive; Kir21 inh: 1.1; hERG protect: 7.4*; KCNQ1 pot: inactive; KCNK3 inh: inactive; KCNQ1 block: inactive

What do the screens show for `CCC(C)c1ccccc1NC(=O)c1[nH]c(C)c(C(C)=O)c1C` (stereo not drawn)?
KCNK9 inh: inactive; Kir21 inh: -0.68; hERG protect: 5.8*; KCNQ1 pot: inactive; KCNK3 inh: inactive; KCNQ1 block: inactive

What do the screens show for `Cc1ccccc1CC(=O)Nc1cccnc1`?
KCNK9 inh: inactive; Kir21 inh: 1.2; hERG protect: -4; KCNQ1 pot: inactive; KCNK3 inh: inactive; KCNQ1 block: inactive

Results for O=C(Nc1cnn(C23CC4CC(CC(C4)C2)C3)c1)c1cnn2c(C(F)(F)F)cc(-c3ccco3)nc12 ?
KCNK9 inh: inactive; Kir21 inh: -0.25; hERG protect: -26; KCNQ1 pot: inactive; KCNK3 inh: inactive; KCNQ1 block: 11*

Results for Cc1cccc(C)c1NC(=O)/C(C#N)=C/c1cccs1 ?
KCNK9 inh: inactive; Kir21 inh: -0.01; hERG protect: 2; KCNQ1 pot: inactive; KCNK3 inh: inactive; KCNQ1 block: inactive

Results for O=C(NCCC1=CCCCC1)C1CCC(=O)N(Cc2cccc(C(F)(F)F)c2)C1 (stereo not drawn) ?
KCNK9 inh: inactive; Kir21 inh: -0.24; hERG protect: -13; KCNQ1 pot: inactive; KCNK3 inh: inactive; KCNQ1 block: inactive

Results for CCN(CC)c1ccc2cc(NC(=O)CCC(=O)O)c(=O)oc2c1 ?
KCNK9 inh: inactive; Kir21 inh: -15; hERG protect: -26; KCNQ1 pot: inactive; KCNK3 inh: inactive; KCNQ1 block: 14*

How did COc1ccc(/C=C2\SC(=O)N(CC(=O)NN3CCN(C)CC3)C2=O)cc1OC do in these assays?
KCNK9 inh: inactive; Kir21 inh: -1.7; hERG protect: -14; KCNQ1 pot: inactive; KCNK3 inh: inactive; KCNQ1 block: inactive

Results for CN(C)CCCC1Sc2ccccc2Sc2ccccc21 (stereo not drawn) ?
KCNK9 inh: inactive; Kir21 inh: -4.8*; hERG protect: -7; KCNQ1 pot: inactive; KCNK3 inh: inactive; KCNQ1 block: inactive

How did Cc1ccc(Cn2ncc3c(NN)ncnc32)cc1 do in these assays?
KCNK9 inh: inactive; Kir21 inh: -0.49; hERG protect: -5; KCNQ1 pot: 15*; KCNK3 inh: inactive; KCNQ1 block: inactive

How did O=C(COc1cccc(C(F)(F)F)c1)N1CCN(c2ccc(O)cc2)CC1 do in these assays?
KCNK9 inh: inactive; Kir21 inh: -0.02; hERG protect: -14; KCNQ1 pot: inactive; KCNK3 inh: inactive; KCNQ1 block: inactive

How did CC(C)(C)n1nnnc1C(c1cccs1)N(Cc1cccnc1)Cc1ccco1 (stereo not drawn) do in these assays?
KCNK9 inh: -7.2*; Kir21 inh: -1; hERG protect: -9; KCNQ1 pot: inactive; KCNK3 inh: inactive; KCNQ1 block: inactive

What do the screens show for `CN(C)c1ccc(C(c2nnnn2C(C)(C)C)N2CCN(C(=O)c3ccco3)CC2)cc1` (stereo not drawn)?
KCNK9 inh: inactive; Kir21 inh: 2; hERG protect: -14; KCNQ1 pot: inactive; KCNK3 inh: inactive; KCNQ1 block: inactive

How did COc1ccccc1C(=O)NC(=Nc1nc2ccccc2o1)NC(=O)c1ccccc1OC do in these assays?
KCNK9 inh: -16*; Kir21 inh: -1.5; hERG protect: -38; KCNQ1 pot: inactive; KCNK3 inh: inactive; KCNQ1 block: inactive

Results for O=C(Nc1ccccc1Cl)C1C(c2ccccc2)C1(Cl)Cl (stereo not drawn) ?
KCNK9 inh: inactive; Kir21 inh: -0.55; hERG protect: -11; KCNQ1 pot: inactive; KCNK3 inh: inactive; KCNQ1 block: 6*

How did COc1ccc(NC(=O)CCNC(=O)c2ccco2)cc1Cl do in these assays?
KCNK9 inh: inactive; Kir21 inh: 1.2; hERG protect: -8; KCNQ1 pot: inactive; KCNK3 inh: inactive; KCNQ1 block: inactive

How did O=C(OCC(=O)N1CCCC1)c1cc(Cl)ccc1Cl do in these assays?
KCNK9 inh: inactive; Kir21 inh: 0.99; hERG protect: -9; KCNQ1 pot: inactive; KCNK3 inh: inactive; KCNQ1 block: inactive
